Assay results: ChEMBL document CHEMBL3351723, “New derivatives of lupane triterpenoids disturb breast cancer mitochondria and induce cell death” (Bioorg Med Chem, 2014)
Calls of active or inactive are those of the source. The calls are words filed in the database; no cut-off is given here.

How the values were obtained:
[1] = Cell cycle arrest against human Hs578T cells assessed as increase in cells at G0/G1 phase at 0.5 ug/ml after 24 to 48 hrs by propidium iodide staining based flow cytometry; assay type: functional; settings: Hs-578T
Procedure, shortened: (§1)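 Log-phase Hs578T cells exposed 24 and 48 h to 0.5 μg/ml. Adherent plus floating cells fixed in cold 70% ethanol, kept overnight at -20°C, washed into PBS-T (132 mM NaCl, 4 mM KCl, 1.2 mM NaH2PO4, 0.1% Tween). Treated with 20 μg/ml RNase for 45 min at 37°C, then propidium iodide for 30 min at 37°C. Phase percentages read by flow cytometry. Mean ± SEM, 5 experiments.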

[2] = Cell cycle arrest against human Hs578T cells assessed as decrease in cells at S phase at 0.5 ug/ml after 24 to 48 hrs by propidium iodide staining based flow cytometry; assay type: functional; settings: Hs-578T; procedure, shortened: as §1
Hs-578T [3] = experiment: Induction of apoptosis in human Hs578T cells assessed as increase in caspase 9 like activity at 1 ug/ml after 24 hrs; assay type: functional, cell-based
Procedure, shortened: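 HS578T cells were treated 24 h at 1 μg/ml. Attached and floating cells were lysed in HEPES pH 7.4/CHAPS/DTT buffer. Extract protein was incubated 2 h at 37°C with […] Ac-DEVD-pNA (caspase-3) or Ac-LEHD-pNA (caspase-9). Released p-nitroanilide was read at endpoint against a pNA calibration. Six experiments, mean ± SEM.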

Hs-578T [4] = experiment: Induction of apoptosis in human Hs578T cells assessed as increase in caspase 3 like activity at 1 ug/ml after 24 hrs; assay type: functional, cell-based
Hs-578T [5] = experiment: Effect on Bax protein level in human Hs578T cells at 1 ug/ml after 24 hrs by Western blot analysis; assay type: functional, cell-based
Hs-578T [6] = experiment: Effect on Bcl2 protein level in human Hs578T cells at 1 ug/ml after 24 hrs by Western blot analysis; assay type: functional, cell-based
MDA-MB-231 = experiment: Cytotoxicity against human MDA-MB-231 cells assessed as reduction in cell number in glucose-free, galactose/glutamine medium after 3 to 5 days; assay type: functional, cell-based
Procedure, shortened: (§2)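 Cells grown in glucose-free DMEM with galactose (1.8 g/L), L-glutamine (0.584 g/L), pyruvate and 10% FBS, forcing ATP from oxidative phosphorylation. Exposed to a dose range for 1, 3 and 5 days. Cell number read by sulforhodamine B and expressed as % of control. Mean ± SEM, 5 experiments.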

MCF7 = experiment: Cytotoxicity against human MCF7 cells assessed as reduction in cell number in glucose-free, galactose/glutamine medium after 3 to 5 days; assay type: functional, cell-based; procedure, shortened: as §2
[7] = Induction of mitochondrial permeability transition pore in Wistar Han rat liver mitochondria assessed as mitochondrial swelling by spectrophotometry; assay type: functional
Procedure, shortened: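 Isolated rat liver mitochondria were energized with succinate plus rotenone and pre-incubated with compound at 0.07–1.33 µg/mg protein. MPT was then triggered by one Ca2+ pulse of 40 nmol/mg protein. Swelling was followed as pseudo-absorbance at 540 nm, and amplitude is basal minus the reading 600 s after Ca2+. Cyclosporin A at 1 µM was the reference, with 6 preparations.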

Liver microsome [8] = experiment: Induction of mitochondrial function disruption in Wistar Han rat liver mitochondria energized with succinate assessed as State-3 level per mg of protein measured at 0.133 ug/mg of protein (reference value: 130.8 +/- 24.1 nmol/mg protein/min); assay type: functional
Liver microsome [9] = experiment: Induction of mitochondrial function disruption in Wistar Han rat liver mitochondria energized with succinate assessed as State-3 level per mg of protein measured at 0.333 ug/mg of protein (reference value: 130.8 +/- 24.1 nmol/mg protein/min); assay type: functional
Liver microsome [10] = experiment: Induction of mitochondrial function disruption in Wistar Han rat liver mitochondria energized with succinate assessed as State-3 level per mg of protein measured at 0.667 ug/mg of protein (reference value: 130.8 +/- 24.1 nmol/mg protein/min); assay type: functional
Liver microsome [11] = experiment: Induction of mitochondrial function disruption in Wistar Han rat liver mitochondria energized with succinate assessed as State-3 level per mg of protein measured at 1.333 ug/mg of protein (reference value: 130.8 +/- 24.1 nmol/mg protein/min); assay type: functional
Liver microsome [12] = experiment: Induction of mitochondrial function disruption in Wistar Han rat liver mitochondria energized with succinate assessed as State-4 level per mg of protein measured at 0.067 ug/mg of protein (reference value: 33.5 +/- 7.5 nmol/mg protein/min); assay type: functional
Liver microsome [13] = experiment: Induction of mitochondrial function disruption in Wistar Han rat liver mitochondria energized with succinate assessed as State-4 level per mg of protein measured at 0.133 ug/mg of protein (reference value: 33.5 +/- 7.5 nmol/mg protein/min); assay type: functional
Liver microsome [14] = experiment: Induction of mitochondrial function disruption in Wistar Han rat liver mitochondria energized with succinate assessed as State-4 level per mg of protein measured at 0.333 ug/mg of protein (reference value: 33.5 +/- 7.5 nmol/mg protein/min); assay type: functional
Liver microsome [15] = experiment: Induction of mitochondrial function disruption in Wistar Han rat liver mitochondria energized with succinate assessed as State-4 level per mg of protein measured at 0.667 ug/mg of protein (reference value: 33.5 +/- 7.5 nmol/mg protein/min); assay type: functional
Liver microsome [16] = experiment: Induction of mitochondrial function disruption in Wistar Han rat liver mitochondria energized with succinate assessed as State-4 level per mg of protein measured at 1.333 ug/mg of protein (reference value: 33.5 +/- 7.5 nmol/mg protein/min); assay type: functional
Liver microsome [17] = experiment: Induction of mitochondrial function disruption in Wistar Han rat liver mitochondria energized with succinate assessed as adenosine diphosphate/O ratio measured at 0.067 ug/mg of protein (reference value: 2.3 +/- 0.2 no_unit); assay type: functional
Liver microsome [18] = experiment: Induction of mitochondrial function disruption in Wistar Han rat liver mitochondria energized with succinate assessed as adenosine diphosphate/O ratio measured at 1.333 ug/mg of protein (reference value: 2.3 +/- 0.2 no_unit); assay type: functional
Liver microsome [19] = experiment: Induction of mitochondrial function disruption in Wistar Han rat liver mitochondria energized with succinate assessed as respiratory control ratio measured at 1.333 ug/mg of protein (reference value: 4.1 +/- 0.5 no_unit); assay type: functional
Hs-578T [20] = experiment: Cytotoxicity against human Hs578T cells at 0.125 to 2 ug/ml incubated for 6 hrs folowed by drug wash out and fresh medium addition and measured 5 days after wash out; assay type: functional, cell-based
[21] = Cytotoxicity against human Hs578T cells assessed as decrease in live cells at 1 ug/ml for 24 to 48 hrs by flow cytometry; assay type: functional; settings: Hs-578T
Procedure, shortened: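 Hs578T seeded at 2.5×10^4 cells/ml, exposed to 1 μg/ml or DMSO for 24 and 48 h. Cells trypsinized and resuspended in HEPES-buffered saline with 15 mM glucose. Stained 15 min at 37°C with 1 μM ethidium homodimer and 0.1 μM calcein-AM. Green (calcein) and red (ethidium homodimer) signals read by flow cytometry. Mean ± SEM, 6 experiments.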

Liver microsome [22] = experiment: Induction of mitochondrial permeability transition pore in Wistar Han rat liver mitochondria assessed as mitochondrial swelling by spectrophotometry relative to control

| SMILES | Activity [1] | inhibition [2] | Activity (Hs-578T [4]) | Activity (Hs-578T [5]) | Activity (Hs-578T [6]) | Cytotoxicity (active/inactive call) (MDA-MB-231) | inhibition (MCF7) | Activity [7] | Activity (Liver microsome [8]) [nmol/min] | Activity (Liver microsome [9]) [nmol/min] | Activity (Liver microsome [10]) [nmol/min] | Activity (Liver microsome [11]) [nmol/min] | Activity (Liver microsome [12]) [nmol/min] | Activity (Liver microsome [13]) [nmol/min] | Activity (Liver microsome [14]) [nmol/min] | Activity (Liver microsome [15]) [nmol/min] | Activity (Liver microsome [16]) [nmol/min] | Ratio (Liver microsome [17]) | Ratio (Liver microsome [18]) | Ratio (Liver microsome [19]) | also measured |
| --- | --- | --- | --- | --- | --- | --- | --- | --- | --- | --- | --- | --- | --- | --- | --- | --- | --- | --- | --- | --- | --- |
| C=C(C)[C@@H]1CC[C@]2(COC(=O)CC[n+]3ccc(N(C)C)cc3)CC[C@]3(C)[C@H](CC[C@@H]4[C@@]5(C)CC[C@H](OC(=O)CC[n+]6ccc(N(C)C)cc6)C(C)(C)[C@@H]5CC[C@]43C)[C@@H]12.[Cl-].[Cl-] | Active | Active | Active | inactive | inactive | Active | Active | inactive | 111 | 121 | 116 | 112 | 29.4 | 25.3 | 29.1 | 25.7 | 25.7 | 1.8 | 1.8 | 4.3 | Activity (Hs-578T [3]): Active; inhibition (Hs-578T [20]): Active |
| C=C(C)[C@@H]1CC[C@]2(COC(=O)C[N+](C)(C)C(C)C)CC[C@]3(C)[C@H](CC[C@@H]4[C@@]5(C)CC[C@H](OC(=O)C[N+](C)(C)C(C)C)C(C)(C)[C@@H]5CC[C@]43C)[C@@H]12.[Cl-].[Cl-] | Active | Active | Active | inactive | inactive | Active | Active | Dose-dependent effect | 121 | 121 | 116 | 107 | 27.5 | 28.6 | 27.2 | 28.8 | 28.7 | 3 | 2.9 | 4.2 | inhibition at 1 µg/mL [21]: 10%; Activity (Hs-578T [3]): Active; inhibition (Hs-578T [20]): Active; fold change (FC) (Liver microsome [22]): 5 |
| C=C(C)[C@@H]1CC[C@]2(COC(=O)C(CC)[n+]3ccc(N(C)C)cc3)CC[C@]3(C)[C@H](CC[C@@H]4[C@@]5(C)CC[C@H](OC(=O)C(CC)[n+]6ccc(N(C)C)cc6)C(C)(C)[C@@H]5CC[C@]43C)[C@@H]12 (some centres not stated) | Active | Active | Active | inactive | inactive | Active | Active | Dose-dependent effect | 131 | 132 | 125 | 119 | 24.1 | 23.7 | 23.2 | 23.2 | 21.5 | 1.6 | 1.6 | 3.2 | inhibition at 1 µg/mL [21]: 10%; Activity (Hs-578T [3]): Active; fold change (FC) (Liver microsome [22]): 5 |
| C=C(C)[C@@H]1CC[C@]2(COC(=O)C[n+]3ccc(N(C)C)cc3)CC[C@]3(C)[C@H](CC[C@@H]4[C@@]5(C)CC[C@H](OC(=O)C[n+]6ccc(N(C)C)cc6)C(C)(C)[C@@H]5CC[C@]43C)[C@@H]12.[Cl-].[Cl-] | Active | Active | Active | inactive | inactive | Active | Active | Dose-dependent effect | 130 | 136 | 141 | 131 | 24.5 | 34.5 | 34.8 | 34.5 | 34.8 | 2.4 | 2.3 | 4 | inhibition at 1 µg/mL [21]: 10%; inhibition (Hs-578T [20]): Active; fold change (FC) (Liver microsome [22]): 5 |
